Compound activity (PubChem BioAssay)
An excerpt weighted towards active compounds, which were near 2.2% of everything screened.
Tn6 DDE FP = disrupts Tn6 cyclic peptide binding to fibrin D-Dimer-E complex | actives 0.21% (n = 370,000) | AID 720509 | Fibrin DD(E) TRITC-Tn6 fluorescence polarization displacement | P02675 | inhibition, % at 8.3 µM;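 active = inhibition above a per-campaign cutoff: mean of compounds within control limits plus 3 SD, cut at about 15% in these data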;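 also: 0% = median of all compound wells on the plate and 100% = blocking peptide control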
Target sequence (P02675 whole entry, looked up): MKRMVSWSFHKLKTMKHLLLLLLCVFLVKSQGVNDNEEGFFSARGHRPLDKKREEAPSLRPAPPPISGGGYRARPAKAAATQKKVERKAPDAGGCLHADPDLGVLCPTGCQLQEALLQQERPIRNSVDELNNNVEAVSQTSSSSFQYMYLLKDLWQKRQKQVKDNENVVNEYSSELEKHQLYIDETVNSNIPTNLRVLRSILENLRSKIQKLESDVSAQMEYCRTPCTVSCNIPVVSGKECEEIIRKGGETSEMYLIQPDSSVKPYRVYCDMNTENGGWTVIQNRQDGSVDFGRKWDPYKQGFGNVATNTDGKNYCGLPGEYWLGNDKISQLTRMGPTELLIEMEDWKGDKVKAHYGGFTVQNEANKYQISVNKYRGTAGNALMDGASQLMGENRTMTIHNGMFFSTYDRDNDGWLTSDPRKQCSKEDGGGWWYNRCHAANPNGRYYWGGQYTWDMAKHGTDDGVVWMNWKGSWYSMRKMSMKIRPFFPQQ
KLK7 zymogen act = proKLK7 (human) activation, primary screen; purified proKLK7, EDANS-DABCYL substrate fluorescence; 100% is mature enzyme control, 0% vehicle; activation, % at 7 µM; actives 0.9% (n = 370,000);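 active = activation above the mean of all tested compounds plus 3 SD, computed per campaign excluding outliers beyond control limits, cut at about 13% in these data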
MT1-MMP act inh = blocks activation of human MT1-MMP. HT1080 RFP-PRO-GFP cells, GFP/RFP ratio fluorescence, overnight; percent of plate control window, DMSO zero. P50281. actives 0.061% (n = 360,000). AID 651647. GFP/RFP ratio change, % at 20 µM;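 active = GFP/RFP ratio change of at least 30% with cell ATP level not reduced by more than half and red fluorescence within 50% of control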
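Assay system: RFP-PRO-GFP reporter HT1080 cells; read-out basis: GFP/RFP fluorescence ratio; benchmarks: DMSO wells and RFP-L50D-GFP cells; doses: 20 µM single dose, 1% DMSO; schedule: overnight cell settling, then overnight compound exposure, 37 °C, 5% CO2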
Neddyl block = cullin neddylation inhibition | P61081+Q13564 | TR-FRET cullin neddylation, biochemical | calls only at 25 µM | actives 0.58% (n = 360,000); in the data active = inhibition above about 36%
Tn7 DDE FP = inhibitors of Tn7 peptide binding to human fibrin DD(E). AID 720508. inhibition, % at 8.3 µM. FP displacement of FITC-Tn7 peptide from fibrin DD(E); 0% = median of compound wells per plate. actives 0.13% (n = 370,000);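 active = inhibition above the mean of compounds falling within the control limits plus 3 SD of them, cut at about 14% in these data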;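 also: 0% = plate median of compound wells and 100% = 10 µM Aha-Tn7 peptide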
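Assay system: human fibrin DD(E). Input: DD(E) 2 µM final. Medium: Tris buffer with calcium and detergent, pH 7.8. Compound dosing: single point at 8.3 µM. Timing: 10 min plus 3 h, room temperature. Technique: fluorescence polarization of the labelled Tn7 tracer. Read-out: percent inhibition. Replicates: singlicate testing.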
SKN-1 block = C. elegans SKN-1 inhibition; C. elegans VP596 Pgst-4::GFP/RFP ratio, acrylamide-induced, 24 h; inhibition, % at 21.8 µM; actives 0.49% (n = 360,000); AID 624304;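 active = interference check ratio from 0.5 to 1.5 plus GFP to RFP signal ratio inhibition reaching or exceeding a fixed threshold, cut at about 30% in these data, passing the limit was not always enough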
Neddyl inh conf = confirmation of human cullin neddylation inhibitors; shares compounds with Neddyl block; TR-FRET cullin neddylation biochemical assay; calls only at 25 µM; actives 13% (n = 1,800); AID 652217; in the data active = inhibition above about 40%;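 also: neddylation substrate is the cullin 1 ring ligase complex with SKP2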
* marks the source's active call; other numbers are inactive results; i = inactive; nt = no result shown; + = active, no number.

SMILES	Tn6 DDE FP	KLK7 zymogen act	MT1-MMP act inh	Neddyl block	Tn7 DDE FP	SKN-1 block	Neddyl inh conf
Nc1cc2c(cc1Br)-c1c(C(=O)O)cccc1C2O (stereo unspecified)	1	10	3	+	3	8	i
Cc1cc(C(=O)NC2CC(C)(C)Cc3c2cnn3-c2cccc(F)c2)nn1C (stereo unspecified)	-5	0	0	i	3	-27	nt
O=[N+]([O-])c1cccc(-c2nc(-c3ccccc3)no2)c1	-2	0	-2	i	-4	8	nt
CC(C(=O)NC1CCCC1)N1C(=O)c2cccc3cccc1c23 (stereo unspecified)	4	8	-5	+	0	-11	i
CN(C)CCNc1nc(-c2ccco2)c2c(c1C#N)CC(C)(C)OC2	2	10	-6	+	11	-10	+
Cc1[nH]c2ccc(C(=O)OCC(=O)Nc3cccc(S(N)(=O)=O)c3)cc2c1C	-1	0	0	+	-6	2	i
COc1ccc(C(C)C)cc1-c1cccc2nncn12	-7	2	0	+	-3	0	i
CCn1c(=O)cc(OCC(=O)N2CCCC2)c2ccccc21	-4	1	4	i	-1	2	nt
COc1ccc(C2CC(c3cccs3)=NN2C(=O)CSC2=NCCS2)cc1 (stereo unspecified)	-2	1	-5	+	7	7	i
CC(C)CC(C(=O)Oc1ccc2c3c(c(=O)oc2c1)CCC3)N1C(=O)c2ccccc2C1=O (stereo unspecified)	8	-1	0	nt	1	35*	nt
Cc1cc(=O)oc2c(O)c(O)ccc12	2	3	4	i	3	0	nt
CCN(CC)c1ccc(/C=N/NC(=O)c2c(Cl)c(C)nn2C)cc1	1	-1	4	+	-3	2	i
O=C(NCC1CC1)c1ccc2c3n(nc2c1)-c1ccccc1CO3	-1	4	6	i	-2	-12	nt
Cc1cc(C)c2c(NC(=O)CCl)nn(C)c2n1	-1	0	2	+	0	-8	i
CSc1nc(C)c(CCOCc2ccc(F)cc2)c(=O)[nH]1	-8	0	0	i	1	-5	nt
O=C1c2cccc3c([N+](=O)[O-])ccc(c23)C(=O)N1c1ccc(Cl)cn1	-9	0	-464	+	6	-11	nt
CCc1nn2c(N(C)CCO)cc(C)nc2c1-c1ccc(F)cc1	0	1	4	+	-1	6	i
CCN(CC)C(=O)CSc1nnc(-c2ccc(S(=O)(=O)N3CCOCC3)cc2)n1C	8	1	2	i	5	7	nt
Cc1ccc2nc(NC(=S)NC(=O)c3cccs3)sc2c1	12	0	-2	i	11	-3	nt
O=C(NC(=S)N1CCN(C/C=C/c2ccccc2)CC1)c1ccco1	2	0	5	i	-9	10	nt
COc1ccc(CCNC(=O)c2cc(-c3ccco3)nc3ccccc23)cc1	-8	-1	nt	nt	0	nt	nt
CC1CCN(c2ccccc2NC(=O)c2cc3ccccc3o2)CC1	-6	0	-2	+	-3	17	i
COc1cccc(/C=N/NC(=O)CSc2cccc3cccnc23)c1	4	-3	6	+	6	5	i
O=C(Nc1nnc(-c2cccs2)o1)c1cccc(F)c1	-6	1	6	i	-5	14	nt
COc1cc(C2C3=C(CC(C)(C)CC3=O)Nc3c2c(=O)[nH]c(=O)n3Cc2ccccc2)ccc1O (stereo unspecified)	-3	-28	-1	i	-1	-10	nt
SMILES	Tn6 DDE FP	KLK7 zymogen act	MT1-MMP act inh	Neddyl block	Tn7 DDE FP	SKN-1 block	Neddyl inh conf
Cc1ccc(OC(=O)CCS(=O)(=O)c2ccc(C)cc2)cc1	4	0	2	i	-4	-27	nt
COc1ccccc1C(=O)N1CCN(c2ccc(N3CCOCC3)nn2)CC1	-1	-1	-3	nt	8	-1	nt
O=c1oc2cccnc2n1CCS(=O)(=O)c1ccc(F)cc1	3	-1	-2	+	-1	3	i
[O-]C1=N/[N+](=C/c2ccccc2)CC1	-2	0	1	i	-1	7	nt
Oc1ccc(N=Nc2ccc3ccccc3c2)cc1	5	-1	2	i	-4	46*	nt
COc1ccc(CCNC(=O)c2cc3c(=O)n4cccc(C)c4nc3n(CCCN3CCOCC3)c2=N)cc1	0	0	-2	i	9	2	nt
COc1cc(NCCCCC(C)N)c2nccc(C)c2c1 (stereo unspecified)	1	1	-13	i	0	36*	nt
COc1ccc(CC(NC(C)=O)C(=O)NC2CCN(c3nc(C)cc(C)c3C#N)CC2)c(OC)c1 (stereo unspecified)	-3	-1	-5	+	3	-4	i
CCOc1ccc(N=c2oc3cc(O)ccc3cc2C(=O)NCC2CCCO2)cc1 (stereo unspecified)	2	6	3	nt	4	-15	nt
Cc1ccc(C(=O)NCc2ccccc2)c(F)c1F	-1	1	-4	i	0	13	nt
CSc1ccc(Cl)c(C(=O)NCc2ccco2)c1	3	0	4	i	-1	41*	nt
CCOc1ccccc1N(C(=O)CNC(=O)c1ccco1)C(C(=O)NC1CCCC1)c1ccncc1 (stereo unspecified)	-3	0	-2	i	6	-6	nt
CCCN1CCN(C(=O)c2ccc(Sc3ccc(C)cc3)c(NC(C)=O)c2)CC1	1	1	2	i	10	-9	nt
Cn1c(=O)c2c(nc(N/N=C/c3ccc(OC(=O)c4ccco4)cc3)n2Cc2ccccc2Cl)n(C)c1=O	nt	nt	-1	+	nt	14	i
O=C(/C=C/c1ccco1)NC(=S)Nc1nc(-c2ccc3ccccc3c2)cs1	3	0	-4	i	-6	7	nt
COCCNC(=O)CSc1ccc(-c2nc3ccccc3[nH]2)cn1	-5	0	8	+	-1	16	+
O=C(O)c1ccccc1NN=Cc1ccccc1	1	0	1	i	0	0	nt
COc1ccc(-n2ncc3c(NCCCN4CCOCC4)ncnc32)cc1	0	0	2	+	4	9	i
Cc1ccc(C(=O)N/C(=C\c2cn(C)c3ccccc23)C(=O)N2CCOCC2)cc1	-1	0	-4	i	1	16	nt
COc1ccccc1N1CCN(C(=O)C(=O)c2c(C)n(C)c3ccccc23)CC1	-3	1	0	i	0	12	nt
NC(=O)CSc1nnc2ccc(-c3ccc(Cl)cc3)nn12	-6	-1	2	+	3	-7	i
